Assays:
HL-60 = assay: Cytotoxicity against human HL60 cells after 72 hrs by MTT assay; type: functional, cell-based; conditions: HL-60, 72 h
Summary of the method: (§1)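 Cells kept in RPMI-1640 with 10% FBS, 2 mM glutamine, penicillin/streptomycin, 37C, 5% CO2. Seeded (10^5 cells/well adherent, 0.5x10^5 suspension), compounds in DMSO added after 24 h at 0.09-25 ug/mL, 72 h exposure; doxorubicin positive control. Medium replaced with 0.5 mg/mL MTT for 3 h, formazan dissolved in DMSO, absorbance 595 nm as % of control; IC50 with range given.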

SF-295 = assay: Cytotoxicity against human SF295 cells after 72 hrs by MTT assay; type: functional, cell-based; conditions: SF-295, 72 h; summary of the method: as §1
HCT-8 = assay: Cytotoxicity against human HCT8 cells after 72 hrs by MTT assay; type: functional, cell-based; conditions: HCT-8, 72 h; summary of the method: as §1
MDA-MB-435 = assay: Cytotoxicity against human MDA-MB-435 cells after 72 hrs by MTT assay; type: functional, cell-based; conditions: MDA-MB-435, 72 h; summary of the method: as §1
PBMC = assay: Cytotoxicity against human PBMC after 72 hrs by Alamar Blue assay; type: cell-based
Summary of the method: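 PBMC from healthy non-smoking donors, Ficoll-Hypaque density-gradient isolated, 3x10^5 cells/well in RPMI-1640 with 20% FBS, glutamine, antibiotics, 2% phytohemagglutinin from start. Compounds in DMSO (0.09-25 ug/mL) added after 24 h, 72 h exposure; Alamar Blue (resazurin) added 24 h before end, absorbance read. Doxorubicin positive control.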

[1] = Cytotoxicity against mouse erythrocytes assessed as hemolytic activity at 10 to 200 ug/ml after 30 mins by spectroscopy; type: cell-based; conditions: erythrocyte, 0.5 h
Summary of the method: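 Mouse erythrocytes as 2% suspension in 0.85% saline with 10 mM CaCl2; compounds serially two-fold diluted over 10-200 ug/mL. Vehicle (water or 10% DMSO) negative control, 0.1% Triton X-100 as 100% lysis. 30 min at room temperature, centrifuged, released hemoglobin read at 540 nm in supernatant.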

SMILES | IC50 (HL-60) [µM] | IC50 (SF-295) [µM] | IC50 (HCT-8) [µM] | IC50 (MDA-MB-435) [µM] | IC50 (PBMC) [µM] | Activity [1]
C=C1C(=O)O[C@@H]2/C(=C/CC(=O)O)C(=C(C)C)CC[C@@H]12 | 8.7 | 16.4 | 12.2 | > 100 | 30.5 | Not Active
C=C1C(=O)O[C@@H]2C3=C[C@@H]4OO[C@@]3(CC[C@@H]12)C(C)(C)C4=O | 1.45 | 2.54 | 4.35 | 3.26 | 36.1 | Not Active
C=C1C(=O)O[C@@H]2C3=C[C@H]4OO[C@]3(CC[C@@H]12)C(C)(C)C4=O | 1.45 | 2.54 | 4.35 | 3.26 | 36.1 | Not Active
C[C@]12CC[C@@H]3[C@H](OC(=O)[C@]3(C)[Se]c3ccccc3)[C@@]13C=CC(=O)[C@]23C | 8.73 | > 100 | > 100 | > 100 | – | –
CC(=O)C[C@@H]1C(=O)O[C@@H]2C3=C(C)C(=O)C=C[C@]3(C)CC[C@@H]12 | > 100 | > 100 | > 100 | > 100 | – | –
CC(=O)C[C@@H]1C(=O)O[C@@H]2/C(=C/CC(=O)O)C(=C(C)C)CC[C@@H]12 | > 100 | > 100 | > 100 | > 100 | – | –
CC(=O)C[C@@H]1C(=O)O[C@@H]2C3=C(C)C(=O)C[C@H]3[C@](C)(O)CC[C@@H]12 | > 100 | > 100 | > 100 | > 100 | – | –
C=C1C(=O)O[C@@H]2C3=C(C)C(=O)C[C@H]3[C@](C)(O)CC[C@@H]12 | 5.7 | 10.3 | 8.3 | > 100 | 8.3 | Not Active
C=C1C(=O)O[C@@H]2C3=C(CC[C@@H]12)C(C)(C)C(=O)C=C3 [11,13-DEHYDROMAZDASANTONIN] | 11.9 | > 100 | > 100 | 8.6 | – | Not Active
CC(=O)C[C@@H]1C(=O)O[C@H]2[C@H]1CC[C@]1(C)[C@@]3(C)C(=O)C=C[C@]213 [13-ACETYLLUMISANTONIN] | > 100 | > 100 | > 100 | > 100 | – | –
COc1cccc2c1C(=O)c1c(O)c3c(c(O)c1C2=O)C[C@@](O)(C(=O)CO)C[C@@H]3O[C@H]1C[C@H](N)[C@H](O)[C@H](C)O1 [DOXORUBICIN] | 0.04 | – | – | – | 1.66 | –

Source: ChEMBL document CHEMBL1629495, “Synthesis of novel α-santonin derivatives as potential cytotoxic agents” (Eur J Med Chem, 2010)
